# Assay outcomes from PubChem.
# hERG rescue: hERG rescue from dofetilide block, primary screen, cell-based, CHO-hERG, FluxOR thallium flux, dofetilide IC70. Voltage-gated inwardly rectifying potassium channel KCNH2 (Homo sapiens), Q12809. dofetilide IC70 present. activation (rescue from dofetilide block), less the hit threshold, % at 10 µM. 310,000 compounds, 0.51% hits. AID 1511, 2009;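 active = activation above the mean of controls blocked by dofetilide plus 5 SD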;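 also: thallium influx through hERG after potassium depolarization seen as dye fluorescence rise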
# KCNQ1 pot: potentiators or activators of KCNQ1 channel, primary screen, cell-based, thallium flux, high-throughput. Potassium voltage-gated channel subfamily KQT member 1 (Homo sapiens), P51787. CHO-K1 KCNQ1, thallium flux FluxOR fluorescence; stronger effect = higher value. B-score at 10 µM. 310,000 compounds, 0.35% hits. AID 2648, 2010;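 active = fluorescence ratio B-score, a plate-corrected score, at least three library SD, with initial intensity B-score within 5 SD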
#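 Assay system: CHO-K1 cells stably expressing KCNQ1; Medium: assay buffer with matched DMSO; Also added: K+/Tl+ depolarizing stimulus; Dosing: single dose; Timing: dye 90 min, compound 20 min, room temperature; Measured by: kinetic FluxOR thallium fluorescence, 10-s 1-Hz baseline, 110-s post-stimulus read; Read-out: peak-minus-minimum fluorescence over initial fluorescence, negative-control normalized, B-scored.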
# KCNK9 block: KCNK9 potassium channel inhibitors, primary screen, HEK293 cells, thallium flux. FluxOR thallium flux fluorescence; stronger effect = lower value. 310,000 compounds, 1.2% hits. AID 488922, 2010. Potassium channel subfamily K member 9 (Homo sapiens), Q9NPC2. B-score at 10 µM;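 active = ratio B-score over 3 SD below the library mean, with starting fluorescence within 5 SD of its mean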;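 also: negative B-score means less thallium flux so channel inhibition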
# KCNQ1 inh: inhibitors of human KCNQ1 channel, primary screen, cell-based, thallium flux, high-throughput. Potassium voltage-gated channel subfamily KQT member 1 (Homo sapiens), P51787. CHO-K1 KCNQ1, FluxOR thallium flux fluorescence; stronger effect = higher value. B-score at 10 µM. 310,000 compounds, 1.3% hits. AID 2642, 2010;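 active = compounds whose thallium flux B-score, printed positive for inhibition, exceeds three library SD while starting fluorescence stays within three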;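 also: channel opened by potassium depolarization with thallium stimulus after 20 min compound exposure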
# KCNK3 inh: human KCNK3 channel inhibitors, primary screen, CHO cells, FluxOR thallium flux, B-score | FluxOR fluorescence; stronger effect = lower value | B-score at 10 µM | 340,000 compounds, 0.84% hits | Potassium channel subfamily K member 3 (Homo sapiens), O14649;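 active = B-score under library mean minus 4 SD, starting fluorescence ratio at most library mean plus 5 SD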;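 also: more negative B-score means stronger inhibition of thallium flux through KCNK3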
# Kir21 block: inhibitors of mouse Kir2.1 inward-rectifier potassium channel; HEK293-Kir2.1, FluxOR thallium flux fluorescence; stronger effect = lower value; 310,000 compounds, 0.85% hits; B-score at 10 µM; Inward rectifier potassium channel 2 (Mus musculus), P35561;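 active = fluorescence ratio B-score at or below minus 3 SD of library scores, with starting-brightness B-score within 2 SD, cut at about -4.2 in these data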;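 also: channel flux triggered by added potassium and thallium sulfate stimulus; B-score of peak minus minimum fluorescence over baseline after thallium stimulus; more negative B-score means stronger Kir2.1 block with less thallium influx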
# Numbers stand for hits; n = inactive; x = no result given. Most compounds without a hit are left out; they make up all but 3.7% or so of the library.
SMILES,hERG rescue,KCNQ1 pot,KCNK9 block,KCNQ1 inh,KCNK3 inh,Kir21 block
c1ccc(C(c2ccccc2)N2CCN(C(c3ccccn3)c3nnnn3C3CCCC3)CC2)cc1 (centres undefined),n,n,-15.3,n,n,n
Cc1ccc(NC(=O)NCc2ccccn2)cc1,9.3,n,n,n,n,n
COc1ccccc1-c1coc2c(CN(C)C)c(O)ccc2c1=O,n,n,n,n,n,n
Cc1cccc(Nc2nc(N)c([N+](=O)[O-])c(NCc3ccco3)n2)c1,n,n,n,6,n,n
CCCCNCc1cc(Br)c(OCc2cccs2)c(OC)c1,n,n,n,n,n,-12
C/C(N)=C(/C#N)C(=O)COC(=O)c1ccccc1C(=O)c1ccc(C)cc1,n,n,n,n,n,-5.1
Cc1ccccc1C(=O)Nc1ccc(-c2nc3ccc(C(=O)c4ccccc4)cc3[nH]2)cc1,n,n,n,6,n,n
Cc1noc(C)c1COC(=O)c1ccccc1NC(=O)Cc1ccccc1,n,n,n,n,n,n
CCOc1ccc(CC(=O)Nc2ccc(NC(=O)c3ccco3)cc2)cc1OCC,n,n,n,n,n,n
Cc1ccc(S(=O)(=O)Nc2ccccc2C(N)=O)cc1,n,n,n,n,n,n
CCOC(=O)C1=C(C)N=c2s/c(=C\c3ccc(OCC(=O)O)c(OC)c3)c(=O)n2C1c1ccc(OC)cc1 (centres undefined),n,n,n,n,n,n
Cc1cc(C)nc(SSc2nc(C)cc(C)n2)n1,5.6,n,n,n,n,n
CCCCN(c1ccccc1)S(=O)(=O)N(C)C,n,n,n,n,n,-5.1
Cc1ccc(NC(=O)N(Cc2cccnc2)Cc2ccco2)cc1C,n,n,n,n,n,n
COc1ccc(N2CCN(C(=O)C3CCN(C(=O)c4ccc([N+](=O)[O-])cc4)CC3)CC2)cc1,n,n,n,n,n,n
CCOC(=O)C1=C(Cc2ccc(Cl)cc2)C(=O)c2ccccc2C1=O,n,n,n,10,n,n
CCOc1ccccc1OCC(=O)OC(C)C(=O)Nc1ncc(Cl)cc1Cl (centres undefined),x,x,x,x,n,x
CCOc1cccc(C(=O)Nc2ccc3[nH]ncc3c2)c1,4.9,n,n,n,n,n
CCc1c2ccccc2nn1-c1ccccc1C(=O)C(C)=O,n,n,n,n,n,-4.83
O=C(c1ccc([N+](=O)[O-])cc1[N+](=O)[O-])n1cnc2ccccc21,n,n,n,n,n,n
CCCc1cnc(NCCNCC(O)COc2ccc(Cl)c(Cl)c2)nc1 (centres undefined),n,n,n,n,n,-6.5
S=C(N/N=C/c1ccccc1Cl)Nc1cccc(Cl)c1Cl,9.8,12,n,n,n,n
CCOc1ccc(C(=O)NCC(=O)N2CCCCCCC2)cc1,x,x,x,x,n,x
Cc1ccc2oc(C(=O)N(C)Cc3ccon3)c(C)c2c1,n,n,n,n,n,n
O=C1CCc2cc(S(=O)(=O)NCCC(=O)NC3CCCCC3)ccc2N1,n,n,n,n,n,n
SMILES,hERG rescue,KCNQ1 pot,KCNK9 block,KCNQ1 inh,KCNK3 inh,Kir21 block
O=C(Nc1ncc(Br)s1)C(Cc1ccccc1)n1cccc1 (centres undefined),11,31,n,n,n,n
COc1ccc(NC(=O)C2CC(=O)OC23CCOC(C)(C)C3)cc1 (centres undefined),n,n,n,n,n,n
Cc1ccc(NC(=O)Cn2ccc(=O)[nH]c2=O)cc1,n,n,n,n,n,n
CCOC(=O)c1c(NC(=O)CCNCc2ccco2)sc2c1CCC2,n,n,n,n,x,-17
O=C(Cc1ccc(F)cc1)Nc1ccccc1N1CCCC1,n,n,n,n,n,-5.4
Cc1ccsc1C(=O)N(c1nc2ccccc2s1)c1c(C)cccc1C,n,n,n,n,n,n
Cc1nnc(SCC(=O)Nc2cc(C(N)=O)cc(C(N)=O)c2)n1-c1ccccc1,n,n,n,n,n,n
CN(CC(O)CN)CC(O)CN1CCCCC1 (centres undefined),5.7,n,n,n,n,n
Cc1ccc(C(=O)NCc2ccc(Cl)cc2)cc1S(=O)(=O)N1CCCCC1,x,x,x,x,n,x
O=C(Cc1ccccc1)Nc1ccccc1Sc1ccccc1,n,n,n,n,n,-9.2
CCCCCN1C=CC=C/C1=C\C=C(C#N)C#N,n,n,n,n,n,n
COc1ccccc1[C@@]1(C)ON(c2ccccc2C(F)(F)F)C1=O,x,x,x,x,n,x
COc1nc(Nc2ccc([N+](=O)[O-])cc2)nc(NC2CCCCC2)n1,n,n,-7.1,n,n,n
O=C(Nc1ccccc1N1CCOCC1)c1ccccc1NS(=O)(=O)c1ccc(F)cc1,n,n,n,n,n,n
O=C(CSCc1ccc(Br)cc1)Nc1ccc(S(=O)(=O)N2CCOCC2)cc1,n,n,n,n,n,n
O=Cc1cc(N=Nc2ccccc2Cl)ccc1O,n,11,n,n,n,n
Cn1cc(Cl)c(C(=O)NC(=S)Nc2sc3c(c2C#N)CCCCC3)n1,n,n,n,n,n,n
O=C(NCCN1C(=O)S/C(=C\c2cccnc2)C1=O)C1=NN(c2ccccc2)C(=O)CC1,n,n,n,n,n,n
CCCCCn1c(N2CCN(c3cccc(Cl)c3)CC2)nc2c1c(=O)[nH]c(=O)n2C,n,n,-7.34,n,n,n
O=C(Nc1nc2c(F)cccc2s1)c1ccco1,n,n,n,n,n,n
O=C(NC(=S)N1CCOCC1)c1ccc([N+](=O)[O-])cc1,n,n,n,n,n,n
CC(=O)c1ccc(NC(=O)CN2CCC(NC(=O)C3CCCCC3)CC2)cc1,6.1,n,n,n,n,n
Cn1ccnc1CC(O)(c1ccccc1)c1ccccc1,n,n,n,n,n,n
Cc1ccc(CN2CCCC(CO)(Cc3ccccc3C)C2)s1 (centres undefined),n,n,n,n,n,-4.4
Oc1c(Br)cc(Br)cc1CNc1cnc2ccccc2c1,n,n,n,6,n,n
CC(C)(C)NC(=O)C(=O)NNC(=O)c1ccc(C(C)(C)C)cc1,15,20,n,n,n,n
CC1CCCN(S(=O)(=O)CCNC(=O)c2ccccc2)C1 (centres undefined),n,n,n,n,n,n
Cc1cccc(C(=O)Nc2sc(C(=O)N3CCCC3)c(C)c2C#N)c1,n,n,n,n,n,n
